Measurements: ChEMBL document CHEMBL1132707, “1-(N-alkylamino)-11-(N-ethylamino)-4,8-diazaundecanes: simple synthetic polyamine analogues that differentially alter tubulin polymerization” (J Med Chem, 1999)

Columns and labels:
Format in all cases: protein assay
Tubulin (Bos taurus) [1] = biological target: T1, Tubulin (Bos taurus) (UniProt Q6B856+Q862L2+Q862F3); assay: The compound was evaluated for its effect on tubulin polymerization in the absence of MAPS as equilibrium reading (10 min reading)
Procedure, shortened: (§1)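 MAP-free purified tubulin, thawed immediately before use. Buffer A (0.1 M MES pH 6.7, 1.0 mM MgCl2, 0.5 mM EGTA), no GTP or organic solvent, with 1 mM analogue (or analogue plus 1 mM spermine), warmed to 37 °C. Started by 10-fold dilution of 10 mg/mL tubulin. OD340 followed from 30 s, equilibrium read at 10 min. At least three determinations, variation ≤10%.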

Tubulin (Bos taurus) [2] = biological target: T1, Tubulin (Bos taurus); assay: The compound was evaluated for its effect on tubulin polymerization in the absence of MAPS as rate =change in OD340/min; procedure, shortened: as §1
Tubulin (Bos taurus) [3] = biological target: T1, Tubulin (Bos taurus); assay: The compound (1 mM) + spermine (1 mM) mixture was evaluated for its effects on tubulin polymerization in the presence of MAPS as equilibrium reading (20 min reading)
Procedure, shortened: (§2)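 MAP-rich tubulin, thawed just before the reaction. Buffer A (0.1 M MES pH 6.7, 1.0 mM MgCl2, 0.5 mM EGTA) containing 1 mM analogue (or analogue plus 1 mM spermine), equilibrated at 37 °C. Started by 7.5-fold dilution of 7.5 mg/mL tubulin. OD340 followed from 30 s, equilibrium read at 20 min. At least three determinations, variation ≤10%.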

Tubulin (Bos taurus) [4] = biological target: T1, Tubulin (Bos taurus); assay: The compound (1 mM) + spermine (1 mM) mixture was evaluated for its effects on tubulin polymerization in the presence of MAPS as rate =change in OD340/min; procedure, shortened: as §2
Tubulin (Bos taurus) [5] = biological target: T1, Tubulin (Bos taurus); assay: The compound (1 mM) + spermine (1 mM) mixture was evaluated for its effect on tubulin polymerization in the absence of MAPS as rate =change in OD340/min; procedure, shortened: as §1
Tubulin (Bos taurus) [6] = biological target: T1, Tubulin (Bos taurus); assay: The compound was evaluated for its effect on tubulin polymerization in the presence of MAPS as equilibrium reading (20 min reading); procedure, shortened: as §2
Tubulin (Bos taurus) [7] = biological target: T1, Tubulin (Bos taurus); assay: The compound was evaluated for its effect on tubulin polymerization in the presence of MAPS as rate =change in OD340/min; procedure, shortened: as §2
Tubulin (Bos taurus) [8] = biological target: T1, Tubulin (Bos taurus); assay: The compound (1 mM) + spermine (1 mM) mixture was evaluated for its effects on tubulin polymerization in the absence of MAPS as equilibrium reading (10 min reading); procedure, shortened: as §1

| Equilibrium OD340 (Tubulin (Bos taurus) [1]) | Rate (delta OD340 min-1) (Tubulin (Bos taurus) [2]) | Equilibrium OD340 (Tubulin (Bos taurus) [3]) | Rate (delta OD340 min-1) (Tubulin (Bos taurus) [4]) | Rate (Tubulin (Bos taurus) [5]) | Equilibrium OD340 (Tubulin (Bos taurus) [6]) | Rate (delta OD340 min-1) (Tubulin (Bos taurus) [7]) | Equilibrium OD340 (Tubulin (Bos taurus) [8]) | Structure (SMILES) | Rate (delta OD340 min-1) (Tubulin (Bos taurus) [5]) |
| --- | --- | --- | --- | --- | --- | --- | --- | --- | --- |
| 1.79 | 0.69 | 0.392 | 0.069 | 0.205 | 0.247 | 0.021 | 1.09 | CCNCCCNCCCNCCCNC[C@@H](C)CC |  |
| 0.563 | 0.096 | 0.514 | 0.031 |  | 0.098 | 0.036 | 1.08 | CCNCCCNCCCNCCCNCC1CC1 | 0.131 |
| 1.31 | 0.14 |  |  |  | 0.624 | 0.055 |  | NCCCNCCCCNCCCN |  |

| Structure (SMILES) | Equilibrium OD340 (Tubulin (Bos taurus) [1]) | Rate (delta OD340 min-1) (Tubulin (Bos taurus) [2]) | Equilibrium OD340 (Tubulin (Bos taurus) [3]) | Rate (delta OD340 min-1) (Tubulin (Bos taurus) [4]) | Rate (Tubulin (Bos taurus) [5]) | Equilibrium OD340 (Tubulin (Bos taurus) [6]) | Rate (delta OD340 min-1) (Tubulin (Bos taurus) [7]) | Equilibrium OD340 (Tubulin (Bos taurus) [8]) | Rate (delta OD340 min-1) (Tubulin (Bos taurus) [5]) |
| --- | --- | --- | --- | --- | --- | --- | --- | --- | --- |
| CCNCCCNCCCNCCCNCC1CCCCCC1 | 2.42 | 0.37 | 1.01 | 0.16 |  | 1.3 | 0.25 | 1.71 | 0.131 |
